Measured values published in article PMC10617274 (Therapeutic Advances in Infectious Disease, 2023).

Legend:
[1] = Cytotoxicity in mouse peritoneal macrophages; format: cell-based, BALB/c mice; settings: BALB/c, Macrophages CC50 + SD, resazurin
Outline: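 Peritoneal lavage cells from BALB/c mice, in RPMI + 10% heat-inactivated FBS, seeded at 3 × 10⁵ macrophages/mL, left to adhere 2 h at 33°C, 5% CO₂; non-adherent cells washed off with PBS. Test compound from 650 µM top, 8 serial 1:2.5 dilutions, quadruplicate, 48 h. Then 3 mM resazurin (stock), fluorescence after 4 h; CC50 by non-linear curve fit; at least three independent trials.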

[2] = system: L. amazonensis promastigotes; assay: Susceptibility assay in promastigotes; format: cell-based, Leishmania amazonensis (MHOM/BR/77/LTB0016 strain); settings: Leishmania amazonensis, 72 h, read-out: Promastigotes IC50 + SD

Question: What does the source list for `C[C@@H]1[C@H](O)[C@@H](C)/C=C/C=C/C=C/C=C/C=C/C=C/C=C/[C@H](O[C@@H]2O[C@H](C)[C@@H](O)[C@H](N)[C@@H]2O)C[C@@H]2O[C@](O)(C[C@@H](O)C[C@@H](O)[C@H](O)CC[C@@H](O)C[C@@H](O)CC(=O)O[C@H]1C)C[C@H](O)[C@H]2C(=O)O` [Amphotericin B]?
Answer: CC50 at 48 h [1]: 5.8 ± 0.5 µM; IC50 [2]: 30 ± 14 nM
